Like-named read-outs stand apart in the source and are kept apart here.
Legend:
[1] = system: CNS neurons in mixed retinal culture; conditions: ref Geiger et al., 2002; cited from earlier work
rats [2] = conditions: ref Swanson et al., 2005; cited from earlier work
neurons after axotomy = conditions: in vivo; ref Geiger et al., 2002; cited from earlier work
rats [3] = conditions: ref Hampton Research, 2016, cited from earlier work
RGC-5 cells = type: cell-based; conditions: one hour, DSSA alone 22.3 ± 0.2, mean ± SEM of 3 experiments
[4] = Superoxide scavenging, xanthine/xanthine oxidase with hydroethidine fluorescence; type: biochemical; conditions: 1, 10, 100 μM, compared to PEG-SOD control
rat [5] = conditions: rat experimental glaucoma; ref Almasieh et al., 2011; cited from earlier work
[6] = Accelerated stability of solid compound by HPLC; type: physicochemical
[7] = Cell-free disulfide reduction of DTNB; type: biochemical; conditions: for reduction of disulfides in cell-free assays: non-deprotected (borane-complexed) forms
rat [8] = conditions: rat optic nerve transection; ref Almasieh et al., 2011; cited from earlier work
[9] = Superoxide detection by EPR with spin trap DEPMPO; type: biochemical; conditions: for reducing activity by EPR spectroscopy: converts superoxide adduct of the spin trap to hydroxyl adduct; for effect on EPR spectra of superoxide adduct of DEPMPO: xanthine/xanthine oxidase
Procedure, shortened: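 Superoxide is generated from hypoxanthine (200 μM) and xanthine oxidase (0.0025 U/mL) with the spin trap DEPMPO present. A hydroxyl-adduct reference spectrum comes from a Fenton reaction: FeSO4 (100 μM), diethylenetriaminepentaacetic acid (100 μM) and H2O2 (1 mM) with DEPMPO (100 mM). Superoxide- and hydroxyl-DEPMPO adducts are recorded by EPR at room temperature, 9.85 GHz.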

[10] = octanol/water, room temperature
[11] = system: RGCs and retinal endothelial cells; conditions: ref Schlieve et al., 2006; cited from earlier work
[12] = over 72 hours, HPLC

Row | Compound | superoxide scavenging (2-hydroxyethidium fluorescence) [4] | neuroprotection in vivo (rat [5]) | peak area, % of control ([6]; 40°C, 37 days) [%] | peak area, % of control ([6]; 40°C, 125 days) [%] | peak area, % of control ([6]; 60°C, 37 days) [%] | peak area, % of control ([6]; 60°C, 125 days) [%] | mean cell fluorescence intensity (DSSA-1) (RGC-5 cells; 10 μM) | reduction of disulfides in cell-free assays [7] | neuroprotection in vivo (rat [8]) | reducing activity by EPR spectroscopy [9] | effect on EPR spectra of superoxide adduct of DEPMPO [9] | other results
1 | O[C@@H](CS)[C@@H](O)CS (racemic) [DTT, dithiothreitol] | – | – | – | – | – | – | – | – | – | – | – | in vitro survival of CNS neurons [1]: can increase in vitro survival
2 | O=C(O)CCP(CCC(=O)O)CCC(=O)O [TCEP, tris(2-carboxyethyl)phosphine] | – | – | – | – | – | – | – | – | – | – | – | neuronal death after optic nerve crush (rats [2]): prevents neuronal death; neuronal death after axotomy (neurons after axotomy): prevents neuronal death; LD50 (rats [3]; i.p injection): greater than 1024 mg/kg; LD50 (rats [3]; rats dosed orally): 3500 mg/kg; mean cell fluorescence intensity (DSSA-1) (RGC-5 cells; 1 mM): 25.6 ± 0.2
3 | bis(3-propionic acid methyl ester) phenylphosphine-borane complex [PB1] | did not appreciably scavenge superoxide | neuroprotective | 80 | 58 | 72 | 12 | 26.7 ± 0.3 | did not reduce disulfides | neuroprotective | – | – | –
4 | COC(=O)CCP(c1ccccc1)c1ccccc1 [P2, (3-propionic acid methyl ester)diphenylphosphine] | – | – | – | – | – | – | – | – | – | strong reducing activity | did not diminish the spectra of superoxide | –
5 | COC(=O)CCP(CCC(=O)OC)c1ccccc1 [P1, bis(3-propionic acid methyl ester) phenylphosphine] | – | – | – | – | – | – | – | – | – | strong reducing activity | did not diminish the spectra of superoxide | –
6 | [BH3-][P+](CCC(=O)OC)(c1ccccc1)c1ccccc1 [PB2, (3-propionic acid methyl ester) diphenylphosphine-borane complex] | did not appreciably scavenge superoxide | neuroprotective | 100 | 86 | 100 | 14 | 36.6 ± 0.2 | did not reduce disulfides | neuroprotective | – | – | log Poct/wat [10]: 1.1; calculated half-life ([6]; 20°C, extrapolation using the Arrhenius equation): 18 years; no toxicity up to (concentration) [11]: 100 µM; reducing capability towards DTNB ([7]; borane removed with DABCO, pH 7, compared with DTT and TCEP): reduced disulfides more effectively than DTT or TCEP; solubility in water [12]: 3.7 µM
